Laboratory results from publication PMC3472128 (Structure (London, England : 1993), 2012).

Tested on: HA-YAP
Experiment: Immunoprecipitation of Smad7 with HA-YAP in HEK293T cells
Type: cell-based, human
Conditions: full-length Smad7 wild type or variants with HA-YAP
How it was run: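 HEK293T cells were transfected with epitope-tagged constructs (HA-YAP with full-length Smad7 wild type or variants) and treated where indicated with TGF-β1 at 100 pM. Lysates were immunoprecipitated with anti-Flag antibody, then immunoblotted with antibodies against the tags.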

B1: S206A: Smad7 mutant S206A, flag epitope-tagged plasmid expressed in HEK293T (protein, UniProt O15105 1-426, looked up, variant S206A)
chain: MFRTKRSALVRRLWRSRAPGGEDEEEGAGGGGGGGELRGEGATDSRAHGAGGGGPGRAGCCLGKAVRGAKGHHHPHPPAAGAGAAGGAEADLKALTHSVLKKLKERQLELLLQAVESRGGTRTACLLLPGRLDCRLGPGAPAGAQPAQPPSSYSLPLLLCKVFRWPDLRHSSEVKRLCCCESYGKINPELVCCNPHHLSRLCELEAPPPPYSRYPMDFLKPTADCPDAVPSSAETGGTNYLAPGGLSDSQLLLEPGDRSHWCVVAYWEEKTRVGRLYCVQEPSLDIFYDLPQGNGFCLGQLNSDNKSQLVQKVRSKIGCGIQLTREVDGVWVYNRSSYPIFIKSATLDNPDSRTLLVHKVFPGFSIKAFDYEKAYSLQRPNDHEFMQQPWTGFTVQISFVKGWGQCYTRQFISSCPCWLEVIFNSR
modifications: full-length FLAG tag
For B1, the “binding to HA-YAP in immunoprecipitation” value was “binding is observed”.
